Results as given in ChEMBL document CHEMBL5375970, “Discovery of Potent and Selective WDR5 Proteolysis Targeting Chimeras as Potential Therapeutics for Pancreatic Cancer” (J Med Chem, 2023).
Calls of active or inactive are those of the source.

Assays:
[1] = target: T1, von Hippel-Lindau disease tumor suppressor/WD repeat-containing protein 5 (Homo sapiens, UniProt P61964+P40337); experiment: PROTAC activity at VHL/WDR5 in human MIA PaCa-2 cells assessed as decrease in WDR5 protein by measuring degradation concentration incubated for 18 hrs by Western blotting analysis; assay type: cell-based
Procedure, shortened: (§1)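 MIA PaCa-2 cells were grown in DMEM with 10% FBS and treated with a concentration series for 18 h. Total lysates were Western blotted for WDR5 against a tubulin loading control using fluorescent secondary antibodies. DC50 and Dmax were fitted from 4 independent experiments.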

[2] = target: T1, von Hippel-Lindau disease tumor suppressor/WD repeat-containing protein 5; experiment: PROTAC activity at VHL/WDR5 in human MIA PaCa-2 cells assessed as degradation of WDR5 protein incubated for 18 hrs by Western blotting analysis; assay type: cell-based
Procedure, shortened: (§2)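 Five PDAC lines (MIA PaCa-2 in DMEM; BxPC-3, HPAF-II, Panc10.05 and PANC-1 in RPMI 1640; all with 10% FBS) given DMSO or compound over a concentration range up to 50 μM for 18 h. Lysates immunoblotted for WDR5 against tubulin. For MIA PaCa-2, DC50 and Dmax were fitted from 4 independent experiments.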

[3] = AUC (0 to last) in Swiss albino mouse at 75 mg/kg,ip administration measured for 0.5 to 12 hrs by LC-MS/MS analysis; assay type: ADME, organism-based; design: time upper 12 hrs, dose 75 mg/kg, time lower 0.5 hrs, route ip; conditions: in vivo
Procedure, shortened: (§3)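 Six male Swiss albino mice were each given one intraperitoneal dose of a solution formulation at 75 mg/kg. […] Plasma was quantified by LC–MS/MS (LLOQ 5.03 ng/mL), values are means of three mice per time point, and PK was derived by nonlinear regression.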

[4] = target: T1, von Hippel-Lindau disease tumor suppressor/WD repeat-containing protein 5; experiment: PROTAC activity at VHL/WDR5 in human BXPC-3 cells assessed as degradation of WDR5 protein incubated for 18 hrs by Western blotting analysis; assay type: cell-based; procedure, shortened: as §2
[5] = system: MIA PaCa-2; experiment: Growth inhibition of human MIA PaCa-2 cells incubated for 6 days by MTS assay; assay type: functional; conditions: MIA PaCa-2, 144 h, time 6 day
Procedure, shortened: (§4)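 MTS read-out. PDAC cells seeded at 500 or 1000 per well and exposed to a compound concentration series for 6 days, with medium plus fresh compound replaced every 2 days. MTS incubated 0.5–2 h, absorbance read at 490 nm. Growth normalized to DMSO. Three independent experiments, mean ± SEM; GI50 by nonlinear regression.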

[6] = target: T1, von Hippel-Lindau disease tumor suppressor/WD repeat-containing protein 5; experiment: PROTAC activity at VHL/WDR5 in human MIA PaCa-2 cells assessed as degradation of WDR5 protein at 0.5 uM incubated for 4 hrs in presence of carfilzomib by Western blotting analysis; assay type: cell-based
Procedure, shortened: (§5)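 Rescue: MIA PaCa-2 cells pretreated for 2 h with 0.4 μM carfilzomib or with OICR-9429 at several concentrations, then given DMSO or 0.5 μM compound for a further 4 h. WDR5 immunoblotted against tubulin. Representative of at least two experiments.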

[7] = target: T1, von Hippel-Lindau disease tumor suppressor/WD repeat-containing protein 5; experiment: PROTAC activity at VHL/WDR5 in human MIA PaCa-2 cells assessed as hook effect upto 50 uM incubated for 18 hrs by Western blotting analysis; assay type: cell-based; procedure, shortened: as §2
[8] = target: T1, von Hippel-Lindau disease tumor suppressor/WD repeat-containing protein 5; experiment: PROTAC activity at VHL/WDR5 in human MIA PaCa-2 cells assessed as degradation of WDR5 protein at 0.1 uM by Western blotting analysis; assay type: cell-based; conditions: TDE = time-dependent effect
Procedure, shortened: (§6)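 Time course: MIA PaCa-2 cells given DMSO or 0.1 μM compound and harvested at the indicated times. Lysates immunoblotted for WDR5, with tubulin as loading control. Representative of at least two independent experiments.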

[9] = target: T1, von Hippel-Lindau disease tumor suppressor/WD repeat-containing protein 5; experiment: PROTAC activity at VHL/WDR5 in human MIA PaCa-2 cells assessed as maximal degradation of WDR5 protein at 0.1 uM incubated for 24 hrs by Western blotting analysis; assay type: cell-based; procedure, shortened: as §6
[10] = target: T1, von Hippel-Lindau disease tumor suppressor/WD repeat-containing protein 5; experiment: PROTAC activity at VHL/WDR5 in human HPAF-II cells assessed as hook effect upto 50 uM incubated for 18 hrs by Western blotting analysis; assay type: cell-based; procedure, shortened: as §2
[11] = target: T1, von Hippel-Lindau disease tumor suppressor/WD repeat-containing protein 5; experiment: PROTAC activity at VHL/WDR5 in human MIA PaCa-2 cells assessed as maximal degradation of WDR5 protein incubated for 18 hrs by Western blotting analysis relative to control; assay type: cell-based; procedure, shortened: as §1
[12] = system: PANC-1; experiment: Growth inhibition of human PANC-1 cells incubated for 6 days by MTS assay; assay type: functional; conditions: PANC-1, 144 h, time 6 day; procedure, shortened: as §4
[13] = system: BXPC-3; experiment: Growth inhibition of human BXPC-3 cells incubated for 6 days by MTS assay; assay type: functional; conditions: BXPC-3, 144 h, time 6 day; procedure, shortened: as §4
[14] = Drug distribution in Swiss albino mouse plasma at 75 mg/kg,ip administration measured for 4 hrs by LC-MS/MS analysis; assay type: ADME, organism-based; procedure, shortened: as §3
[15] = target: WD repeat-containing protein 5 (Homo sapiens, UniProt P61964); experiment: Binding affinity to full-length N-terminal His-tagged WDR5 (unknown origin) expressed in Escherichia coli BL21 (DE3) cells assessed as dissociation constant by isothermal titration calorimetry
Procedure, shortened: (§7)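 Inverse ITC was run with His-tagged VCB (pVHL54–213 co-expressed with EloB1–104 and EloC1–112) and E. coli BL21(DE3)-expressed WDR5, both purified by HisTrap and Superdex 200 gel filtration. Titrations were VCB into ligand, VCB into the ligand–WDR5 complex, and WDR5 into ligand. Three independent replicates were done, reported as mean ± SD, and the first injection was excluded from fitting.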

[16] = target: T1, von Hippel-Lindau disease tumor suppressor/WD repeat-containing protein 5; experiment: PROTAC activity at VHL/WDR5 in human MIA PaCa-2 cells assessed as degradation of WDR5 protein at 1.5 uM incubated for 2 hrs by Western blotting analysis; assay type: cell-based
Procedure, shortened: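 MIA PaCa-2 cells given DMSO or 1.5 μM compound for 2 h. Lysates prepared for proteomics were checked by WDR5 immunoblot.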

[17] = Toxicity in Swiss albino mouse assessed as clinical signs of toxicity at 75 mg/kg,ip observed after 0.5 to 12 hrs; assay type: organism-based; conditions: in vivo, time 0.5-12 hrs
Procedure, shortened: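 Six male Swiss albino mice were given one intraperitoneal dose of a solution formulation at 75 mg/kg and observed for clinical signs during the 12 h PK sampling period (0.5–12 h).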

[18] = target: T1, von Hippel-Lindau disease tumor suppressor/WD repeat-containing protein 5; experiment: PROTAC activity at VHL/WDR5 in human PANC-1 cells assessed as hook effect upto 50 uM incubated for 18 hrs by Western blotting analysis; assay type: cell-based; procedure, shortened: as §2
[19] = target: T1, von Hippel-Lindau disease tumor suppressor/WD repeat-containing protein 5; experiment: PROTAC activity at VHL/WDR5 in human MIA PaCa-2 cells assessed as degradation of WDR5 protein at 0.1 uM incubated for 2 hrs by Western blotting analysis; assay type: cell-based; procedure, shortened: as §6
[20] = target: T1, von Hippel-Lindau disease tumor suppressor/WD repeat-containing protein 5; experiment: PROTAC activity at VHL/WDR5 in human MIA PaCa-2 cells assessed as degradation of WDR5 protein at 1.5 uM incubated for 2 hrs by TMT-labeled mass spectrometry based quantitative proteomics assay; assay type: cell-based
Procedure, shortened: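 TMT proteomics: MIA PaCa-2 cells given DMSO or 1.5 μM compound (2 h in the figure legend, 2.5 h in the methods). Cells lysed in 8 M urea pH 8.0, reduced with DTT, alkylated with iodoacetamide, then digested with LysC/trypsin overnight at 37 °C. Peptides TMT10plex-labelled and analyzed by MS. Cutoffs P < 0.01 and log2 fold change > 0.5, three biological replicates.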

[21] = Cmax in Swiss albino mouse at 75 mg/kg,ip administration measured for 0.5 hrs by LC-MS/MS analysis; assay type: ADME, organism-based; design: time 0.5 hrs, dose 75 mg/kg, route ip; conditions: in vivo; procedure, shortened: as §3
[22] = system: Panc1005; experiment: Growth inhibition of human Panc1005 cells incubated for 6 days by MTS assay; assay type: functional; conditions: Panc1005, 144 h, time 6 day; procedure, shortened: as §4
[23] = target: T1, von Hippel-Lindau disease tumor suppressor/WD repeat-containing protein 5; experiment: PROTAC activity at VHL/WDR5 in human Panc1005 cells assessed as degradation of WDR5 protein incubated for 18 hrs by Western blotting analysis; assay type: cell-based; procedure, shortened: as §2
[24] = Drug distribution in Swiss albino mouse plasma at 75 mg/kg,ip administration measured for 12 hrs by LC-MS/MS analysis; assay type: ADME, organism-based; procedure, shortened: as §3
[25] = target: T1, von Hippel-Lindau disease tumor suppressor/WD repeat-containing protein 5; experiment: PROTAC activity at VHL/WDR5 in human BXPC-3 cells assessed as hook effect upto 50 uM incubated for 18 hrs by Western blotting analysis; assay type: cell-based; procedure, shortened: as §2
[26] = system: HPAF-II; experiment: Growth inhibition of human HPAF-II cells incubated for 6 days by MTS assay; assay type: functional; conditions: 144 h, time 6 day; procedure, shortened: as §4
[27] = target: T1, von Hippel-Lindau disease tumor suppressor/WD repeat-containing protein 5; experiment: PROTAC activity at VHL/WDR5 in human PANC-1 cells assessed as degradation of WDR5 protein incubated for 18 hrs by Western blotting analysis; assay type: cell-based; procedure, shortened: as §2
[28] = target: T1, von Hippel-Lindau disease tumor suppressor/WD repeat-containing protein 5; experiment: PROTAC activity at VHL/WDR5 in human MIA PaCa-2 cells assessed as degradation of WDR5 protein at 0.5 uM incubated for 4 hrs in presence of OICR-9429 by Western blotting analysis; assay type: cell-based; procedure, shortened: as §5
[29] = target: T1, von Hippel-Lindau disease tumor suppressor/WD repeat-containing protein 5; experiment: PROTAC activity at VHL/WDR5 in human HPAF-II cells assessed as degradation of WDR5 protein incubated for 18 hrs by Western blotting analysis; assay type: cell-based; procedure, shortened: as §2
[30] = Binding affinity to His-tagged VCB/full-length N-terminal His-tagged WDR5 (unknown origin) expressed in Escherichia coli BL21 (DE3) cells assessed as dissociation constant by isothermal titration calorimetry; design: species or system Homo sapiens; procedure, shortened: as §7
[31] = target: T1, von Hippel-Lindau disease tumor suppressor/WD repeat-containing protein 5; experiment: PROTAC activity at VHL/WDR5 in human Panc1005 cells assessed as hook effect upto 50 uM incubated for 18 hrs by Western blotting analysis; assay type: cell-based; procedure, shortened: as §2

SMILES: Cc1ncsc1-c1ccc(CNC(=O)[C@@H]2C[C@@H](O)CN2C(=O)[C@@H](NC(=O)CNC(=O)c2ccc(F)c(-c3ccc(N4C[C@@H](C)N(C)[C@@H](C)C4)c(NC(=O)c4c[nH]c(=O)cc4C(F)(F)F)c3)c2)C(C)(C)C)cc1
- DC50 [1]: 0.092 µM
- Activity [2]: Dose-Dependent Effect
- AUC(0-t) [3]: 7300 ng·h/mL
- Activity [4]: Dose-Dependent Effect
- GI50 [5]: 5.7 µM
- Activity [6]: inactive
- Activity [7]: inactive
- Activity [8]: Tde
- Activity [9]: Active
- Activity [10]: inactive
- Emax [11]: 73%
- GI50 [12]: 32.7 µM
- GI50 [13]: 4 µM
- concentration at 4 h [14]: 1000 nM
- Kd [15]: 0.122 µM
- Activity [16]: Active
- Activity [17]: Non-Toxic
- Activity [18]: inactive
- Activity [19]: Active
- Activity [20]: Active
- Cmax [21]: 5000 nM
- GI50 [22]: 14.3 µM
- Activity [23]: Dose-Dependent Effect
- concentration at 12 h [24]: > 100 nM
- Activity [25]: inactive
- GI50 [26]: 9.2 µM
- Activity [27]: Dose-Dependent Effect
- Activity [28]: Active
- Activity [29]: Dose-Dependent Effect
- Kd [30]: 0.232 µM
- Activity [31]: inactive
